Common to all, as to type: functional, cell-based
One experiment concerns PC-3. The experiment is described as follows: Antiproliferative activity against human PC3 cells after 3 days by WST-1 assay. The note with it: PC-3, 72 h. In outline:
(§1)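 Cells from ATCC; PC-3 and LNCaP grown in RPMI-1640 and DU145 in EMEM, each with 10% FBS and 1% penicillin/streptomycin, 37 °C, 5% CO2. Seeded 3,200 cells/well and exposed for 3 days to at least five doses, with DMSO as vehicle control. WST-1 reagent added for 3 h at 37 °C, absorbance read at 430 nm. IC50 taken from a linear inhibition plot; mean ± SD of three independent experiments.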

The next experiment relates to DU-145. The experiment can be described thus: Antiproliferative activity against human DU145 cells after 3 days by WST-1 assay. The note with it: DU-145, 72 h. The gist of the method:
as §1

Another experiment has as its system LNCaP. The experiment can be described thus: Antiproliferative activity against human LNCAP cells after 3 days by WST-1 assay. The conditions noted are these: 72 h. In outline: as §1

This note sets out measurements from ChEMBL document CHEMBL4043132, “3-O-Substituted-3',4',5'-trimethoxyflavonols: Synthesis and cell-based evaluation as anti-prostate cancer agents” (Bioorg Med Chem, 2017).

pIC50: −log10 of the molar value.

On to `O=c1c(O)c(-c2ccc(O)c(O)c2)oc2cc(O)ccc12` [FISETIN], for which the figures for the negative-log IC50 (pIC50) with PC-3, in the experiment with DU-145 and with LNCaP were less than 4.30, less than 4.30 and 4.47, respectively.
Turning to `COc1cc(-c2oc3ccccc3c(=O)c2OC)cc(OC)c1OC`, the values for the negative-log IC50 (pIC50) in the experiment with PC-3, with DU-145 and with LNCaP were 4.72, less than 4.30 and 4.61, respectively.
The matching figures for `CCCOc1c(-c2cc(OC)c(OC)c(OC)c2)oc2ccccc2c1=O`: 4.93, 5.55 and 5.24.
On the same counts, the results for `CCCCCN(CCCCC)CCCCCOc1c(-c2cc(OC)c(OC)c(OC)c2)oc2ccccc2c1=O` are 5.02, 4.93 and 5.10.
For `CCCN(CCC)CCCCOc1c(-c2cc(OC)c(OC)c(OC)c2)oc2ccccc2c1=O`, the results for the pIC50 in the experiment on PC-3, in the experiment on DU-145 and with LNCaP were 4.94, 4.45 and 4.77, respectively.
On the same counts, the results for `CCN(CC)CCCCOc1c(-c2cc(OC)c(OC)c(OC)c2)oc2ccccc2c1=O` are 4.86, 4.88 and 4.87.
The matching figures for `COc1cc(-c2oc3ccccc3c(=O)c2OC(C)C)cc(OC)c1OC`: 4.67, less than 4.30 and 5.06.
The matching figures for `CCN(CC)CCCOc1c(-c2cc(OC)c(OC)c(OC)c2)oc2ccccc2c1=O`: 4.87, less than 4.30 and 4.42.
For the compound `CCCCOc1c(-c2cc(OC)c(OC)c(OC)c2)oc2ccccc2c1=O`, the negative-log IC50 (pIC50) in the experiment with PC-3 was 4.89; in the experiment with DU-145, less than 4.30; with LNCaP it was 5.05.
The matching figures for `CCCCCOc1c(-c2cc(OC)c(OC)c(OC)c2)oc2ccccc2c1=O`: 4.65, less than 4.30 and 4.81.
On the same counts, the results for `CCCN(CCC)CCCOc1c(-c2cc(OC)c(OC)c(OC)c2)oc2ccccc2c1=O` are 4.77, less than 4.30 and 4.75.
On the same counts, the results for `CCCCN(CCCC)CCCCCOc1c(-c2cc(OC)c(OC)c(OC)c2)oc2ccccc2c1=O` are 5.17, less than 4.30 and 5.11.
`CCCCN(CCCC)CCCOc1c(-c2cc(OC)c(OC)c(OC)c2)oc2ccccc2c1=O`: the pIC50 in the experiment with PC-3 is 5.15; with DU-145, 4.80; in the experiment with LNCaP, 5.05.
`CCCCCN(CCCCC)CCCCOc1c(-c2cc(OC)c(OC)c(OC)c2)oc2ccccc2c1=O`: the pIC50 is 5.10 in the experiment with PC-3, 4.90 in the experiment on DU-145 and 5.01 in the experiment on LNCaP.
Take `CCCCN(CCCC)CCCCOc1c(-c2cc(OC)c(OC)c(OC)c2)oc2ccccc2c1=O`: the values for the negative logarithm of the IC50 (pIC50) in the experiment on PC-3, with DU-145 and in the experiment with LNCaP were 5.28, 4.82 and 5.11, respectively.
On the same counts, the results for `CCCC(C)Oc1c(-c2cc(OC)c(OC)c(OC)c2)oc2ccccc2c1=O` (stereo not given) are 4.31, less than 4.30 and 4.82.
For the compound `CCN(CC)CCCCCOc1c(-c2cc(OC)c(OC)c(OC)c2)oc2ccccc2c1=O`, the pIC50 with PC-3 was 5.18; in the experiment with DU-145 it was 4.48; in the experiment on LNCaP, 5.00.
On the same counts, the results for `CCC(C)Oc1c(-c2cc(OC)c(OC)c(OC)c2)oc2ccccc2c1=O` (stereo not given) are 4.41, less than 4.30 and 5.03.
For `O=c1c(O)c(-c2ccc(O)c(O)c2)oc2cc(O)cc(O)c12` [QUERCETIN], the pIC50 with PC-3 and with DU-145 was less than 4.00 each time.
As for `CCCCCCCOc1c(-c2cc(OC)c(OC)c(OC)c2)oc2ccccc2c1=O`, the negative-log IC50 (pIC50) with PC-3, in the experiment on DU-145 and in the experiment on LNCaP was less than 4.30 throughout.
`CCCCCCOc1c(-c2cc(OC)c(OC)c(OC)c2)oc2ccccc2c1=O`: the negative-log IC50 (pIC50) is 4.53 with PC-3, less than 4.30 with DU-145 and 4.71 in the experiment with LNCaP.
The matching figures for `CCCN(CCC)CCCCCOc1c(-c2cc(OC)c(OC)c(OC)c2)oc2ccccc2c1=O`: 5.59, 4.62 and 5.12.
